Reference: ChEMBL document CHEMBL5303300, “EUbOPEN Chemogenomics Library - Multiplex” (2023)
Several values for one entry are separate records, joined by “and”; a condition that tells them apart may be missing. Equal entries are not always repeated.

What was measured:
[1] = test system: Fibroblast; assay: Multiplex assay against human fibroblast; type: toxicity, cell-based; conditions: number of replicates 2
In short: (§1)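 Compound was added to live cells that had been stained at seeding with Hoechst33342, BioTracker Green Microtubule Cytoskeleton Dye, MitoTracker Red and Annexin V Alexa Fluor 680, and imaging followed on a CQ1 microscope at 37°C and 5% CO2. CellPathfinder machine-learning gating divided cells into Hoechst high-intensity objects or normal cells, normal cells into healthy, pyknosed or fragmented nuclei, and pyknosed cells into mitotic or apoptotic. Tubulin, mitochondrial-mass and membrane-permeability phenotypes are per cents of healthy-nucleus cells.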

[2] = test system: HEK-293T; assay: Multiplex assay against HEK293T; type: toxicity, cell-based; conditions: human, number of replicates 2; in short: as §1
[3] = 24 h, 10 µM, compound concentration 10 uM
[4] = 48 h, 1 µM, compound concentration 1 uM
[5] = 48 h, 10 µM, compound concentration 10 uM
[6] = 12 h, 1 µM, compound concentration 1 uM
[7] = 12 h, 10 µM, compound concentration 10 uM
[8] = 24 h, 1 µM, compound concentration 1 uM

For `N[C@@H]1c2cccnc2[C@H](OC(=O)N2CCC(n3c(=O)[nH]c4ncccc43)CC2)CC[C@H]1c1cccc(F)c1F` [RIMEGEPANT], the “Population Hoechst High Intensity Objects (%)” value [1, 3] was 0%, the “Population Membrane Permeable-Phenotype (%)” value [1, 3] was 7% and 6% and the “Population Mitochondria Different-Phenotype (%)” value [1, 3] was 3% and 5%. For the same molecule, the “Population Mitotic Cells (%)” value [1, 3] was 52% and 35%, the “Population Normal (%)” value [1, 3] was 100% and 99% and the “Population Pyknosed Nuclei (%)” value [1, 3] was 9% and 7%. The “Population Tubulin-Different-Phenotype (%)” value [1, 3] was 50% and 36%, the “Total Cell Count” value [1, 3] was 199 and 236 and the “Population Apoptotic (%)” value [1, 4] was 65% and 48%. For the same molecule, the “Population Fragmented Nuclei (%)” value [1, 4] was 8% and 21%, the “Population Healthy Nuclei (%)” value [1, 4] was 75% and 65% and the “Population Hoechst High Intensity Objects (%)” value [1, 4] was 0% and 1%. For the same molecule, the “Population Membrane Permeable-Phenotype (%)” value [1, 4] was 4% and 2%, the “Population Mitochondria Different-Phenotype (%)” value [1, 4] was 1% and the “Population Mitotic Cells (%)” value [1, 4] was 35% and 51%. For the same molecule, the “Population Normal (%)” value [1, 4] was 100% and 98%, the “Population Pyknosed Nuclei (%)” value [1, 4] was 16% and 12% and the “Population Tubulin-Different-Phenotype (%)” value [1, 4] was 6% and 10%. For the same molecule, the “Total Cell Count” value [1, 4] was 125 and 227, the “Population Apoptotic (%)” value [1, 5] was 77% and 47% and the “Population Fragmented Nuclei (%)” value [1, 5] was 14% and 13%. For the same molecule, the “Population Healthy Nuclei (%)” value [1, 5] was 81% and 78%, the “Population Hoechst High Intensity Objects (%)” value [1, 5] was 0% and the “Population Membrane Permeable-Phenotype (%)” value [1, 5] was 1% and 5%. The “Population Mitochondria Different-Phenotype (%)” value [1, 5] was 1% and 0%, the “Population Mitotic Cells (%)” value [1, 5] was 22% and 52% and the “Population Normal (%)” value [1, 5] was 99% and 100%. For the same molecule, the “Population Pyknosed Nuclei (%)” value [1, 5] was 4% and 7%, the “Population Tubulin-Different-Phenotype (%)” value [1, 5] was 37% and 16% and the “Total Cell Count” value [1, 5] was 205 and 225. For the same molecule, the “Population Apoptotic (%)” value [2, 6] was 64% and 44%, the “Population Fragmented Nuclei (%)” value [2, 6] was 4% and 5% and the “Population Healthy Nuclei (%)” value [2, 6] was 78% and 83%. For the same molecule, the “Population Hoechst High Intensity Objects (%)” value [2, 6] was 14% and 10%, the “Population Membrane Permeable-Phenotype (%)” value [2, 6] was 3% and 1% and the “Population Mitochondria Different-Phenotype (%)” value [2, 6] was 18% and 17%. For the same molecule, the “Population Mitotic Cells (%)” value [2, 6] was 35% and 55%, the “Population Normal (%)” value [2, 6] was 85% and 89% and the “Population Pyknosed Nuclei (%)” value [2, 6] was 17% and 10%. For the same molecule, the “Population Tubulin-Different-Phenotype (%)” value [2, 6] was 47%, the “Total Cell Count” value [2, 6] was 573 and 694 and the “Population Apoptotic (%)” value [2, 7] was 40% and 46%. For the same molecule, the “Population Fragmented Nuclei (%)” value [2, 7] was 4%, the “Population Healthy Nuclei (%)” value [2, 7] was 83% and 84% and the “Population Hoechst High Intensity Objects (%)” value [2, 7] was 5% and 6%. The “Population Membrane Permeable-Phenotype (%)” value [2, 7] was 1% and 4%, the “Population Mitochondria Different-Phenotype (%)” value [2, 7] was 49% and 18% and the “Population Mitotic Cells (%)” value [2, 7] was 60% and 53%. The “Population Normal (%)” value [2, 7] was 94% and 93%, the “Population Pyknosed Nuclei (%)” value [2, 7] was 12% and 11% and the “Population Tubulin-Different-Phenotype (%)” value [2, 7] was 98% and 82%. For the same molecule, the “Total Cell Count” value [2, 7] was 526 and 617, the “Population Apoptotic (%)” value [2, 8] was 56% and 37% and the “Population Fragmented Nuclei (%)” value [2, 8] was 7% and 6%. For the same molecule, the “Population Healthy Nuclei (%)” value [2, 8] was 75% and 85%, the “Population Hoechst High Intensity Objects (%)” value [2, 8] was 11% and 8% and the “Population Membrane Permeable-Phenotype (%)” value [2, 8] was 0% and 1%. For the same molecule, the “Population Mitochondria Different-Phenotype (%)” value [2, 8] was 5% and 4%, the “Population Mitotic Cells (%)” value [2, 8] was 43% and 62% and the “Population Normal (%)” value [2, 8] was 88% and 91%. For the same molecule, the “Population Pyknosed Nuclei (%)” value [2, 8] was 17% and 7%, the “Population Tubulin-Different-Phenotype (%)” value [2, 8] was 18% and 20% and the “Total Cell Count” value [2, 8] was 820 and 1035. For the same molecule, the “Population Apoptotic (%)” value [2, 3] was 48% and 36%, the “Population Fragmented Nuclei (%)” value [2, 3] was 9% and 8% and the “Population Healthy Nuclei (%)” value [2, 3] was 84% and 83%. The “Population Hoechst High Intensity Objects (%)” value [2, 3] was 8%, the “Population Membrane Permeable-Phenotype (%)” value [2, 3] was 5% and 2% and the “Population Mitotic Cells (%)” value [2, 3] was 51% and 63%. The “Population Normal (%)” value [2, 3] was 91%, the “Population Pyknosed Nuclei (%)” value [2, 3] was 6% and 7% and the “Population Tubulin-Different-Phenotype (%)” value [2, 3] was 91% and 67%. The “Total Cell Count” value [2, 3] was 709 and 978, the “Population Apoptotic (%)” value [2, 4] was 26% and 9% and the “Population Fragmented Nuclei (%)” value [2, 4] was 12% and 16%. For the same molecule, the “Population Healthy Nuclei (%)” value [2, 4] was 82% and 80%, the “Population Hoechst High Intensity Objects (%)” value [2, 4] was 7% and 8% and the “Population Membrane Permeable-Phenotype (%)” value [2, 4] was 4% and 5%. For the same molecule, the “Population Mitochondria Different-Phenotype (%)” value [2, 4] was 0%, the “Population Mitotic Cells (%)” value [2, 4] was 73% and 90% and the “Population Normal (%)” value [2, 4] was 92% and 91%. For the same molecule, the “Population Pyknosed Nuclei (%)” value [2, 4] was 4% and 2%, the “Population Tubulin-Different-Phenotype (%)” value [2, 4] was 7% and 8% and the “Total Cell Count” value [2, 4] was 2054 and 2768. The “Population Apoptotic (%)” value [2, 5] was 34% and 14%, the “Population Fragmented Nuclei (%)” value [2, 5] was 14% and the “Population Healthy Nuclei (%)” value [2, 5] was 82%. For the same molecule, the “Population Hoechst High Intensity Objects (%)” value [2, 5] was 8% and 10%, the “Population Membrane Permeable-Phenotype (%)” value [2, 5] was 6% and the “Population Mitochondria Different-Phenotype (%)” value [2, 5] was 9% and 1%. For the same molecule, the “Population Mitotic Cells (%)” value [2, 5] was 65% and 85%, the “Population Normal (%)” value [2, 5] was 91% and 89% and the “Population Pyknosed Nuclei (%)” value [2, 5] was 2% and 3%. For the same molecule, the “Population Tubulin-Different-Phenotype (%)” value [2, 5] was 83% and 44% and the “Total Cell Count” value [2, 5] was 1243 and 2004.
